According to ChEMBL document CHEMBL2021769, “Isolation, structure elucidation, and biological evaluation of 16,23-epoxycucurbitacin constituents from Eleaocarpus chinensis” (J Nat Prod, 2012):
The source made the active and inactive calls. The rule behind the calls is not given here.

Assays:
[1] = system: HT-29; experiment: Cytotoxicity against human HT-29 cells after 3 days by sulforhodamine B assay; format: functional, cell-based; settings: HT-29, 72 h
[2] = system: HT-29; experiment: Cytotoxicity against human HT-29 cells after 3 days by mitochondrial transmembrane potential assay; format: functional, cell-based; settings: HT-29, 72 h
[3] = system: HT-29; experiment: Antitumor activity against human HT-29 cells xenografted in immunodeficient NCr nu/nu mouse assessed as inhibition of tumor growth at 0.5 to 10 mg/kg, ip dosed as four daily injections on day 3,4,5 and 6 followed by fiber retrieval on day 7 by in-vivo hollow fiber assay; format: functional, organism-based
How it was run: (§1)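 Murine hollow fiber model, ip route; fibers loaded per fiber with HT29 1 × 10⁶, MCF-7 5 × 10⁶, or MDA-MB-435 1 × 10⁶ cells. Dosing 0.5 to 10 mg/kg per day for four days in 5% EtOH/5% Tween 80 in physiologic saline; paclitaxel positive control at 2.0 mg/kg per day for four days. Proliferation inhibition assessed in each cell type.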

[4] = system: MDA-MB-435; experiment: Antitumor activity against human MDA-MB-435 cells xenografted in immunodeficient NCr nu/nu mouse assessed as inhibition of tumor growth at 0.5 to 10 mg/kg, ip dosed as four daily injections on day 3,4,5 and 6 followed by fiber retrieval on day 7 by in-vivo hollow fiber assay; format: functional, organism-based; how it was run: as §1
[5] = system: MCF7; experiment: Antitumor activity against human MCF7 cells xenografted in immunodeficient NCr nu/nu mouse assessed as inhibition of tumor growth at 0.5 to 10 mg/kg, ip dosed as four daily injections on day 3,4,5 and 6 followed by fiber retrieval on day 7 by in-vivo hollow fiber assay; format: functional, organism-based; how it was run: as §1

CC(C)(O)/C=C/C(=O)[C@](C)(O)[C@H]1[C@H](O)C[C@@]2(C)[C@@H]3CC=C4[C@@H](C[C@H](O)C(=O)C4(C)C)[C@]3(C)C(=O)C[C@]12C [CUCURBITACIN D]
IC50 [1]: 120 nM | IC50 [2]: > 20000 nM

CC(=O)O[C@H]1C(=O)[C@@]2(C)[C@H]([C@H](OC(=O)c3ccccc3)[C@]3(O)C[C@H](OC(=O)[C@H](O)[C@@H](NC(=O)c4ccccc4)c4ccccc4)C(C)=C1C3(C)C)[C@]1(OC(C)=O)CO[C@@H]1C[C@@H]2O [PACLITAXEL]
IC50 [1]: 6 nM

CC(C)=C[C@H]1C[C@](C)(O)[C@H]2[C@@H](C[C@@]3(C)[C@@H]4C(=O)C=C5[C@@H](CC[C@H](O)C5(C)C)[C@]4(C)C(=O)C[C@]23C)O1 [ELAEOCARPUCIN H]
IC50 [1]: 2700 nM

CC(C)(O)/C=C/C(=O)[C@](C)(O)[C@H]1[C@H](O)C[C@@]2(C)[C@@H]3CC=C4[C@@H](C=C(O)C(=O)C4(C)C)[C@]3(C)C(=O)C[C@]12C [CUCURBITACIN I]
IC50 [1]: 190 nM

C=C(C)[C@@H](O)[C@H]1C[C@](C)(O)[C@H]2[C@@H](C[C@@]3(C)[C@@H]4CC=C5[C@@H](CC[C@H](O)C5(C)C)[C@]4(C)C(=O)C[C@]23C)O1 [ELAEOCARPUCIN B]
IC50 [1]: > 10000 nM | IC50 [2]: > 20000 nM

C/C(C=O)=C\[C@H]1C[C@](C)(O)[C@H]2[C@@H](C[C@@]3(C)[C@@H]4CC=C5[C@@H](CC[C@H](O)C5(C)C)[C@]4(C)C(=O)C[C@]23C)O1 [ELAEOCARPUCIN E]
IC50 [1]: > 10000 nM

C=C(C)C(=O)[C@H]1C[C@](C)(O)[C@H]2[C@@H](C[C@@]3(C)[C@@H]4CC=C5[C@@H](CC[C@H](O)C5(C)C)[C@]4(C)C(=O)C[C@]23C)O1 [ELAEOCARPUCIN D]
IC50 [1]: 5600 nM

CC(C)=C[C@H]1C[C@](C)(O)[C@H]2[C@@H](C[C@@]3(C)[C@@H]4CC=C5[C@@H](CC[C@H](O)C5(C)C)[C@]4(C)C(=O)C[C@]23C)O1
IC50 [1]: > 10000 nM | IC50 [2]: > 20000 nM

CC(C)(O)C[C@H]1C[C@](C)(O)[C@H]2[C@@H](C[C@@]3(C)[C@@H]4CC=C5[C@@H](CC[C@H](O)C5(C)C)[C@]4(C)C(=O)C[C@]23C)O1 [ELAEOCARPUCIN F]
IC50 [1]: > 10000 nM | IC50 [2]: > 20000 nM

CC(C)=C[C@@H]1O[C@@H]2C[C@@]3(C)[C@@H]4CC=C5[C@@H](CC[C@H](O)C5(C)C)[C@]4(C)C(=O)C[C@]3(C)[C@H]2[C@@](C)(O)[C@@H]1O [ELAEOCARPUCIN G]
IC50 [1]: 2900 nM

C/C(=C\[C@H]1C[C@](C)(O)[C@H]2[C@@H](C[C@@]3(C)[C@@H]4CC=C5[C@@H](CC[C@H](O)C5(C)C)[C@]4(C)C(=O)C[C@]23C)O1)CO [ELAEOCARPUCIN C]
IC50 [1]: 410 nM | inhibition [3]: inactive | inhibition [4]: inactive | inhibition [5]: inactive | IC50 [2]: > 20000 nM

CC(C)(O)/C=C/C(=O)[C@](C)(O)[C@H]1[C@H](O)C[C@@]2(C)[C@@H]3CC=C4[C@@H](CC(=O)[C@H](O)C4(C)C)[C@]3(C)C(=O)C[C@]12C
IC50 [1]: 39 nM | IC50 [2]: > 20000 nM

C=C(C)[C@H](O)[C@H]1C[C@](C)(O)[C@H]2[C@@H](C[C@@]3(C)[C@@H]4CC=C5[C@@H](CC[C@H](O)C5(C)C)[C@]4(C)C(=O)C[C@]23C)O1 [ELAEOCARPUCIN A]
IC50 [1]: > 10000 nM | IC50 [2]: > 20000 nM

CC(=O)OC(C)(C)/C=C/C(=O)[C@](C)(O)[C@H]1[C@H](O)C[C@@]2(C)[C@@H]3CC=C4[C@@H](C[C@H](O)[C@@H](O)C4(C)C)[C@]3(C)C(=O)C[C@]12C
IC50 [1]: 540 nM
